A selection: hits, their analogues and other compounds. The true share with any hit is near 2%.
CAL PDZ FP-1: CAL PDZ peptide-binding inhibitors, primary screen, biochemical, fluorescence polarization, Cer-tagged CAL PDZ, HTS; inhibition, % at 20 µM; 330,000 compounds, 0.02% hits; Golgi-associated PDZ and coiled-coil motif-containing protein (Homo sapiens), Q9HD26; purified CAL PDZ, TMR-peptide fluorescence polarization, 1 h;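 active means highest replicate inhibition of at least 40%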;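 further: plate controls were DMSO neutral control wells for no effect and unlabeled competitor peptide control wells for full effect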
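System: tagged CAL PDZ domain. Schedule: 1 h room-temperature incubation prior to read. Signal: fluorescence polarization (mP). Measure: percent inhibition from loss of millipolarization.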
dFosB activator: activators of delta FosB homodimer, primary screen, biochemical, fluorescence polarization, TAMRA-CDK5 oligo, single point; Protein FosB (Mus musculus), P13346; purified delta FosB; percent of positive-control signal above neutral wells; activation, % at 25 µM; 340,000 compounds, 0.99% hits;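 active means mean activation above about 17%, with every replicate also reaching it, limit read from the data, passing the limit was not always enough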
CAL PDZ FP-2: untagged CAL PDZ binding inhibitors, primary screen, biochemical, fluorescence polarization, HTS | Golgi-associated PDZ and coiled-coil motif-containing protein (Homo sapiens), Q9HD26 | purified CAL PDZ, TMR-peptide fluorescence polarization, 1 h | inhibition, % at 24.9 µM | 300,000 compounds, 0.92% hits | AID 602252, 2012;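 active means mean inhibition of at least 30% with at least half of replicates also reaching 30%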;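 further: 0% = DMSO neutral control and 100% = excess unlabeled competitor peptide PRC23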
PKA-R2B activ: activators of PKA-R2B holoenzyme, primary screen, biochemical, fluorescence polarization, Cy5-IP20, human. PKA-R2B holoenzyme dissociation; R2B truncated from residue 108, S112A mutant; 0% DMSO only, 100% 113 µM cGMP. activation, % at 11.4 µM. 340,000 compounds, 0.079% hits;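 active means activation above a cutoff set at the mean over all compounds plus 3 SD, cut at about 18% in these data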;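 further: higher means more holoenzyme dissociation and a rise in polarization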
Target sequence (P31323 whole entry, looked up, other chains not shown, the tested form may be a part): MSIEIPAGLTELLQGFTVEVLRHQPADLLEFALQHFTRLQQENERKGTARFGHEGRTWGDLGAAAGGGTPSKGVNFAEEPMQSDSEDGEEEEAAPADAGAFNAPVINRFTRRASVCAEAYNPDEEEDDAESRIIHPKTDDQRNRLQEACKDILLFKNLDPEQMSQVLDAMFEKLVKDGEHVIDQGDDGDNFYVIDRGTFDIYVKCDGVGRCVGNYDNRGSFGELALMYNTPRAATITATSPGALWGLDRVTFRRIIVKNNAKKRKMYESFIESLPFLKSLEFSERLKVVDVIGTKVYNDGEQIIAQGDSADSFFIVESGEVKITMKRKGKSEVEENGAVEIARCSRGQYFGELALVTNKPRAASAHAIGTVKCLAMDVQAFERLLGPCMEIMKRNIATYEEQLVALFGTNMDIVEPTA
NTR1 ag: agonists of human NTR1, primary screen, imaging, U2OS cells, beta-arrestin-GFP, high content; Neurotensin receptor type 1 (Homo sapiens), P30989; NTR1-U2OS beta-arrestin-GFP spot imaging, agonist mode; activation, % at 20 µM; 330,000 compounds, 0.17% hits; AID 493036, 2011;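 active means activation at or above 40% of the spot to cytoplasm intensity ratio, with at least 20 cells analyzed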;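 further: 0% = DMSO without peptide and 100% = 100 nM NTR1 peptide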
PKA-R1A activ: activators of PKA-R1A holoenzyme, primary screen, biochemical, fluorescence polarization, Cy5-IP20, bovine R1A, mouse PKAc | cAMP-dependent protein kinase type I-alpha regulatory subunit (Bos taurus) + … | PKA-R1A dissociation; scaled: DMSO 0%, 113 µM cGMP 100% | activation, % at 11.4 µM | 340,000 compounds, 0.083% hits;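 active means percent activation above the mean of all tested compounds plus 3 SD, cut at about 19% in these data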;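 further: higher means more PKAc released from R1A so a rise in polarization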
Active calls of the source: *.

For COc1cccc(NC(=O)CN2C(=O)NC3(CCc4ccccc43)C2=O)c1 (centres undefined) the results were CAL PDZ FP-1 -2, dFosB activator 0, CAL PDZ FP-2 73*, PKA-R2B activ -1, NTR1 ag 1 and PKA-R1A activ -3.
`c1ccc(CNc2nc(-c3cccnc3)nc3ccccc23)cc1` gave CAL PDZ FP-1 -9, dFosB activator -26, CAL PDZ FP-2 -7, PKA-R2B activ -1, NTR1 ag 2 and PKA-R1A activ 1.
For COc1ccc(OC)c(Nc2c3ccccc3nc3ccccc23)c1 the results were dFosB activator 37*, CAL PDZ FP-2 -3, PKA-R2B activ 10, NTR1 ag 10 and PKA-R1A activ 1.
Screening CCn1nc(C(=O)Nc2cc(Cl)ccc2-n2cncn2)c2ccccc2c1=O returned CAL PDZ FP-1 -1, dFosB activator -3, CAL PDZ FP-2 58*, PKA-R2B activ 4, NTR1 ag 2 and PKA-R1A activ 2.
Cc1ccc2nc(COC(=O)c3ccc(Cl)nc3)cc(=O)n2c1 was read as CAL PDZ FP-1 0, dFosB activator 4, CAL PDZ FP-2 46*, PKA-R2B activ 2, NTR1 ag 3 and PKA-R1A activ -3.
`CC(NNC(=S)N1CCN(c2ccccn2)CC1)c1nccc2ccccc12` (centres undefined) gave CAL PDZ FP-1 -1, dFosB activator -10, CAL PDZ FP-2 -2, PKA-R2B activ -8 and PKA-R1A activ -3.
Screening COC(=O)C(NC(=O)C(C)NC(=O)OCc1ccccc1)C(C)C (centres undefined) returned CAL PDZ FP-1 0, dFosB activator 6, PKA-R2B activ -6, NTR1 ag 2 and PKA-R1A activ -12.
Screening CN(C(=O)c1ccnn1C)C1CCCN(Cc2ccccc2F)C1 (centres undefined) returned CAL PDZ FP-1 0, dFosB activator 0, CAL PDZ FP-2 45*, PKA-R2B activ -3, NTR1 ag 0 and PKA-R1A activ 2.
C/C(=N\Nc1ccccc1C(=O)O)c1ccncc1 was read as CAL PDZ FP-1 -1, dFosB activator -1, CAL PDZ FP-2 -1, PKA-R2B activ -1, NTR1 ag -1 and PKA-R1A activ 11.
`CSc1ccccc1NC(=O)c1cc(-c2cccnc2)nc2ccc(Br)cc12` gave CAL PDZ FP-1 18, dFosB activator 27*, CAL PDZ FP-2 -3, PKA-R2B activ -4, NTR1 ag 22 and PKA-R1A activ 4.
Cc1ccc(CNC(=O)C2CCN(C(=O)Nc3ccccc3)CC2)cc1 was read as CAL PDZ FP-1 -2, dFosB activator 4, CAL PDZ FP-2 3, PKA-R2B activ -4, NTR1 ag 0 and PKA-R1A activ -10.
Cc1cccc(C)c1NC(=O)CN1C(=O)COc2ccccc21 was read as CAL PDZ FP-1 0, dFosB activator 0, PKA-R2B activ 8, NTR1 ag -1 and PKA-R1A activ -4.
`O=C(CNC(=O)c1cccs1)N=Nc1c(O)[nH]c2ccc(Br)cc12` gave CAL PDZ FP-1 -3, dFosB activator -7, CAL PDZ FP-2 -3, PKA-R2B activ -14, NTR1 ag 4 and PKA-R1A activ -15.
Screening O=C(CCNC(=O)c1ccccc1)Nc1ccc(S(=O)(=O)Nc2ncccn2)cc1 returned CAL PDZ FP-1 -3, dFosB activator -4, CAL PDZ FP-2 0, PKA-R2B activ -2, NTR1 ag -2 and PKA-R1A activ -4.
For COc1cc(CN2CCC(CO)(CCOc3ccccc3)CC2)cc(OC)c1 the results were CAL PDZ FP-1 0, dFosB activator -2, CAL PDZ FP-2 5, PKA-R2B activ -6, NTR1 ag 0 and PKA-R1A activ -6.
Screening COc1ccc(-c2cc3c(=O)n(CC(=O)Nc4cccc(Cl)c4)nc(C)n3n2)cc1 returned CAL PDZ FP-1 -2, dFosB activator 24*, CAL PDZ FP-2 -3, PKA-R2B activ -10, NTR1 ag 3 and PKA-R1A activ 3.
COc1ccc(CC(=O)Nc2cccc(S(=O)(=O)N3CCOCC3)c2)cc1OC was read as CAL PDZ FP-1 1, dFosB activator -7, CAL PDZ FP-2 5, PKA-R2B activ -8, NTR1 ag 4 and PKA-R1A activ -7.
Cc1ccc(CNC(=O)c2ccccc2NC(=O)CN2CC(C)OC(C)C2)cc1 (centres undefined) was read as CAL PDZ FP-1 0, dFosB activator 4, CAL PDZ FP-2 -21, PKA-R2B activ -7, NTR1 ag 2 and PKA-R1A activ -1.
O=C(N/N=C/c1cc2c(cc1Br)OCO2)c1ccccn1 was read as NTR1 ag 2.
Screening COc1ccc(CCNC(=O)CCSCc2ccccc2F)cc1OC returned dFosB activator 1, CAL PDZ FP-2 41*, PKA-R2B activ 4, NTR1 ag -2 and PKA-R1A activ 2.
CCOC(=O)N1CCN(CC(O)COc2ccccc2C(C)C)CC1 (centres undefined) was read as CAL PDZ FP-1 0, dFosB activator -13, CAL PDZ FP-2 -24, PKA-R2B activ -11, NTR1 ag 2 and PKA-R1A activ 10.
For CN=C1N(C)C[C@@H]2[C@@H]3C(=O)N(C)C(=O)[C@@H]3[C@](Cc3ccccc3)(C(=O)OC)N12 the results were CAL PDZ FP-1 -3, dFosB activator -7, CAL PDZ FP-2 -3, PKA-R2B activ 13, NTR1 ag 0 and PKA-R1A activ 0.
Screening CCOc1ccc(NC(=O)CN2C(=O)CCSc3ccc(S(=O)(=O)N4CCCC4)cc32)cc1 returned CAL PDZ FP-1 -3, dFosB activator 37*, CAL PDZ FP-2 -5, PKA-R2B activ -3, NTR1 ag 1 and PKA-R1A activ 0.
Screening O=C(Nc1ccc(F)cc1)C1CCCN(S(=O)(=O)c2ccc3[nH]c(=O)ccc3c2)C1 (centres undefined) returned CAL PDZ FP-1 0, dFosB activator 18*, CAL PDZ FP-2 5, PKA-R2B activ -6, NTR1 ag 1 and PKA-R1A activ -4.
`COc1ccc(/C=N/NC(=O)CCSc2nc3ccccc3s2)cc1OC` gave CAL PDZ FP-1 -1, dFosB activator 0, CAL PDZ FP-2 1, PKA-R2B activ -4, NTR1 ag 0 and PKA-R1A activ -4.
